Key:
[1] = Extent of FeEnt-induced quenching of FM fluorescence in live cells; format: cell-based, Escherichia coli; settings: 10 nM FeEnt, 2.5 × 10^7 cells/ml, FM-labeled mutants
How it was run: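 Hosts were tonB+ ΔfepA or ΔtonB ΔfepA E. coli expressing plasmid-borne Cys-substituted FepA, grown in iron-deficient MOPS medium to late log. 10^10 cells were labeled with 5 µM fluorescein-5-maleimide in 50 mM Na2HPO4, 0.9% NaCl, pH 6.5, for 5 min at 37°C. Labeling was quenched with β-mercaptoethanol, and cells were resuspended in PBS with 0.4% glucose. FeEnt was added to 2.5 × 10^7 cells in 3 ml, stirred at 2°C, with emission read at 520 nm.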

[2] = 59FeEnt transport; format: cell-based, Escherichia coli; settings: for Vmax fold lower after fluoresceination: 59FeEnt uptake; for Transport rate relative to wild-type FepA: FM-modified, TonB-dependent uptake
How it was run: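 Cultures were grown in LB with antibiotics, then in iron-deficient MOPS medium to 10^9 cells/ml. Cells were assayed before and after labeling with 5 µM fluorescein-5-maleimide (pH 6.5 phosphate/NaCl buffer, 5 min, 37°C, β-mercaptoethanol stop). Uptake was measured in MOPS medium with 0.4% glucose at 37°C in 10-ml volumes. KM and Vmax came from an enzyme-kinetics equation fit per sample.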

B1: S275C: E. coli FepA with Cys substitution at S275, surface loop 3 (protein, UniProt P05825 23-746, looked up, variant S275C)
Ferrienterobactin receptor: QEPTDTPVSHDDTIVVTAAEQNLQAPGVSTITADEIRKNPVARDVSKIIRTMPGVNLTGNSTSGQRGNNRQIDIRGMGPENTLILIDGKPVSSRNSVRQGWRGERDTRGDTSWVPPEMIERIEVLRGPAAARYGNGAAGGVVNIITKKGSGEWHGSWDAYFNAPEHKEEGATKRTNFSLTGPLGDEFSFRLYGNLDKTQADAWDINQGHQSARAGTYATTLPAGREGVINKDINGVVRWDFAPLQSLELEAGYSRQGNLYAGDTQNTNSDSYTRCKYGDETNRLYRQNYALTWNGGWDNGVTTSNWVQYEHTRNSRIPEGLAGGTEGKFNEKATQDFVDIDLDDVMLHSEVNLPIDFLVNQTLTLGTEWNQQRMKDLSSNTQALTGTNTGGAIDGVSTTDRSPYSKAEIFSLFAENNMELTDSTIVTPGLRFDHHSIVGNNWSPALNISQGLGDDFTLKMGIARAYKAPSLYQTNPNYILYSKGQGCYASAGGCYLQGNDDLKAETSINKEIGLEFKRDGWLAGVTWFRNDYRNKIEAGYVAVGQNAVGTDLYQWDNVPKAVVEGLEGSLNVPVSETVMWTNNITYMLKSENKTTGDRLSIIPEYTLNSTLSWQAREDLSMQTTFTWYGKQQPKKYNYKGQPAVGPETKEISPYSIVGLSATWDVTKNVSLTGGVDNLFDKRLWRAGNAQTTGDLAGANYIAGAGAYTYNEPGRTWYMSVNTHF
[1]
  Quenching of FM emissions by FeEnt binding: unaffected by FeEnt

B2: A383C-FM: FepA A383C labeled with fluorescein-5-maleimide (FM) (conjugate, UniProt P05825 23-746, looked up, variant A383C)
Ferrienterobactin receptor: QEPTDTPVSHDDTIVVTAAEQNLQAPGVSTITADEIRKNPVARDVSKIIRTMPGVNLTGNSTSGQRGNNRQIDIRGMGPENTLILIDGKPVSSRNSVRQGWRGERDTRGDTSWVPPEMIERIEVLRGPAAARYGNGAAGGVVNIITKKGSGEWHGSWDAYFNAPEHKEEGATKRTNFSLTGPLGDEFSFRLYGNLDKTQADAWDINQGHQSARAGTYATTLPAGREGVINKDINGVVRWDFAPLQSLELEAGYSRQGNLYAGDTQNTNSDSYTRSKYGDETNRLYRQNYALTWNGGWDNGVTTSNWVQYEHTRNSRIPEGLAGGTEGKFNEKATQDFVDIDLDDVMLHSEVNLPIDFLVNQTLTLGTEWNQQRMKDLSSNTQCLTGTNTGGAIDGVSTTDRSPYSKAEIFSLFAENNMELTDSTIVTPGLRFDHHSIVGNNWSPALNISQGLGDDFTLKMGIARAYKAPSLYQTNPNYILYSKGQGCYASAGGCYLQGNDDLKAETSINKEIGLEFKRDGWLAGVTWFRNDYRNKIEAGYVAVGQNAVGTDLYQWDNVPKAVVEGLEGSLNVPVSETVMWTNNITYMLKSENKTTGDRLSIIPEYTLNSTLSWQAREDLSMQTTFTWYGKQQPKKYNYKGQPAVGPETKEISPYSIVGLSATWDVTKNVSLTGGVDNLFDKRLWRAGNAQTTGDLAGANYIAGAGAYTYNEPGRTWYMSVNTHF
modifications: fluorescein-5-maleimide label
[2]
  Vmax fold lower after fluoresceination: 3–10 fold

B3: T550C-FM: FepA T550C labeled with fluorescein-5-maleimide (FM) (conjugate, UniProt P05825 23-746, looked up, variant T550C)
Ferrienterobactin receptor: QEPTDTPVSHDDTIVVTAAEQNLQAPGVSTITADEIRKNPVARDVSKIIRTMPGVNLTGNSTSGQRGNNRQIDIRGMGPENTLILIDGKPVSSRNSVRQGWRGERDTRGDTSWVPPEMIERIEVLRGPAAARYGNGAAGGVVNIITKKGSGEWHGSWDAYFNAPEHKEEGATKRTNFSLTGPLGDEFSFRLYGNLDKTQADAWDINQGHQSARAGTYATTLPAGREGVINKDINGVVRWDFAPLQSLELEAGYSRQGNLYAGDTQNTNSDSYTRSKYGDETNRLYRQNYALTWNGGWDNGVTTSNWVQYEHTRNSRIPEGLAGGTEGKFNEKATQDFVDIDLDDVMLHSEVNLPIDFLVNQTLTLGTEWNQQRMKDLSSNTQALTGTNTGGAIDGVSTTDRSPYSKAEIFSLFAENNMELTDSTIVTPGLRFDHHSIVGNNWSPALNISQGLGDDFTLKMGIARAYKAPSLYQTNPNYILYSKGQGCYASAGGCYLQGNDDLKAETSINKEIGLEFKRDGWLAGVTWFRNDYRNKIEAGYVAVGQNAVGCDLYQWDNVPKAVVEGLEGSLNVPVSETVMWTNNITYMLKSENKTTGDRLSIIPEYTLNSTLSWQAREDLSMQTTFTWYGKQQPKKYNYKGQPAVGPETKEISPYSIVGLSATWDVTKNVSLTGGVDNLFDKRLWRAGNAQTTGDLAGANYIAGAGAYTYNEPGRTWYMSVNTHF
modifications: fluorescein-5-maleimide label
[2]
  Vmax fold lower after fluoresceination: 3–10 fold

B4: A698C-FM: FepA A698C labeled with fluorescein-5-maleimide (FM) (conjugate, UniProt P05825 23-746, looked up, variant A698C)
Ferrienterobactin receptor: QEPTDTPVSHDDTIVVTAAEQNLQAPGVSTITADEIRKNPVARDVSKIIRTMPGVNLTGNSTSGQRGNNRQIDIRGMGPENTLILIDGKPVSSRNSVRQGWRGERDTRGDTSWVPPEMIERIEVLRGPAAARYGNGAAGGVVNIITKKGSGEWHGSWDAYFNAPEHKEEGATKRTNFSLTGPLGDEFSFRLYGNLDKTQADAWDINQGHQSARAGTYATTLPAGREGVINKDINGVVRWDFAPLQSLELEAGYSRQGNLYAGDTQNTNSDSYTRSKYGDETNRLYRQNYALTWNGGWDNGVTTSNWVQYEHTRNSRIPEGLAGGTEGKFNEKATQDFVDIDLDDVMLHSEVNLPIDFLVNQTLTLGTEWNQQRMKDLSSNTQALTGTNTGGAIDGVSTTDRSPYSKAEIFSLFAENNMELTDSTIVTPGLRFDHHSIVGNNWSPALNISQGLGDDFTLKMGIARAYKAPSLYQTNPNYILYSKGQGCYASAGGCYLQGNDDLKAETSINKEIGLEFKRDGWLAGVTWFRNDYRNKIEAGYVAVGQNAVGTDLYQWDNVPKAVVEGLEGSLNVPVSETVMWTNNITYMLKSENKTTGDRLSIIPEYTLNSTLSWQAREDLSMQTTFTWYGKQQPKKYNYKGQPAVGPETKEISPYSIVGLSATWDVTKNVSLTGGVDNLFDKRLWRAGNAQTTGDLAGCNYIAGAGAYTYNEPGRTWYMSVNTHF
modifications: fluorescein-5-maleimide label
[2]
  Transport rate relative to wild-type FepA: 90%

B5: fepA+: wild-type E. coli FepA, outer membrane ferric enterobactin transporter, expressed from pHSG575 plasmid (protein, UniProt P05825 23-746, looked up)
Ferrienterobactin receptor: QEPTDTPVSHDDTIVVTAAEQNLQAPGVSTITADEIRKNPVARDVSKIIRTMPGVNLTGNSTSGQRGNNRQIDIRGMGPENTLILIDGKPVSSRNSVRQGWRGERDTRGDTSWVPPEMIERIEVLRGPAAARYGNGAAGGVVNIITKKGSGEWHGSWDAYFNAPEHKEEGATKRTNFSLTGPLGDEFSFRLYGNLDKTQADAWDINQGHQSARAGTYATTLPAGREGVINKDINGVVRWDFAPLQSLELEAGYSRQGNLYAGDTQNTNSDSYTRSKYGDETNRLYRQNYALTWNGGWDNGVTTSNWVQYEHTRNSRIPEGLAGGTEGKFNEKATQDFVDIDLDDVMLHSEVNLPIDFLVNQTLTLGTEWNQQRMKDLSSNTQALTGTNTGGAIDGVSTTDRSPYSKAEIFSLFAENNMELTDSTIVTPGLRFDHHSIVGNNWSPALNISQGLGDDFTLKMGIARAYKAPSLYQTNPNYILYSKGQGCYASAGGCYLQGNDDLKAETSINKEIGLEFKRDGWLAGVTWFRNDYRNKIEAGYVAVGQNAVGTDLYQWDNVPKAVVEGLEGSLNVPVSETVMWTNNITYMLKSENKTTGDRLSIIPEYTLNSTLSWQAREDLSMQTTFTWYGKQQPKKYNYKGQPAVGPETKEISPYSIVGLSATWDVTKNVSLTGGVDNLFDKRLWRAGNAQTTGDLAGANYIAGAGAYTYNEPGRTWYMSVNTHF
[2]; 59FeEnt, 37°C, before modification with FM, listed as wild-type FepA
  Transport <FM Vmax: ~100 pMol/min/10^9 cells

B6: S271C-FM (conjugate, UniProt P05825 23-746, looked up, variant S271C)
Ferrienterobactin receptor: QEPTDTPVSHDDTIVVTAAEQNLQAPGVSTITADEIRKNPVARDVSKIIRTMPGVNLTGNSTSGQRGNNRQIDIRGMGPENTLILIDGKPVSSRNSVRQGWRGERDTRGDTSWVPPEMIERIEVLRGPAAARYGNGAAGGVVNIITKKGSGEWHGSWDAYFNAPEHKEEGATKRTNFSLTGPLGDEFSFRLYGNLDKTQADAWDINQGHQSARAGTYATTLPAGREGVINKDINGVVRWDFAPLQSLELEAGYSRQGNLYAGDTQNTNSDCYTRSKYGDETNRLYRQNYALTWNGGWDNGVTTSNWVQYEHTRNSRIPEGLAGGTEGKFNEKATQDFVDIDLDDVMLHSEVNLPIDFLVNQTLTLGTEWNQQRMKDLSSNTQALTGTNTGGAIDGVSTTDRSPYSKAEIFSLFAENNMELTDSTIVTPGLRFDHHSIVGNNWSPALNISQGLGDDFTLKMGIARAYKAPSLYQTNPNYILYSKGQGCYASAGGCYLQGNDDLKAETSINKEIGLEFKRDGWLAGVTWFRNDYRNKIEAGYVAVGQNAVGTDLYQWDNVPKAVVEGLEGSLNVPVSETVMWTNNITYMLKSENKTTGDRLSIIPEYTLNSTLSWQAREDLSMQTTFTWYGKQQPKKYNYKGQPAVGPETKEISPYSIVGLSATWDVTKNVSLTGGVDNLFDKRLWRAGNAQTTGDLAGANYIAGAGAYTYNEPGRTWYMSVNTHF
modifications: fluorescein-5-maleimide label
[2]
  Transport rate relative to wild-type FepA: 65%

B7: A322C (protein, UniProt P05825 23-746, looked up, variant A322C)
Ferrienterobactin receptor: QEPTDTPVSHDDTIVVTAAEQNLQAPGVSTITADEIRKNPVARDVSKIIRTMPGVNLTGNSTSGQRGNNRQIDIRGMGPENTLILIDGKPVSSRNSVRQGWRGERDTRGDTSWVPPEMIERIEVLRGPAAARYGNGAAGGVVNIITKKGSGEWHGSWDAYFNAPEHKEEGATKRTNFSLTGPLGDEFSFRLYGNLDKTQADAWDINQGHQSARAGTYATTLPAGREGVINKDINGVVRWDFAPLQSLELEAGYSRQGNLYAGDTQNTNSDSYTRSKYGDETNRLYRQNYALTWNGGWDNGVTTSNWVQYEHTRNSRIPEGLCGGTEGKFNEKATQDFVDIDLDDVMLHSEVNLPIDFLVNQTLTLGTEWNQQRMKDLSSNTQALTGTNTGGAIDGVSTTDRSPYSKAEIFSLFAENNMELTDSTIVTPGLRFDHHSIVGNNWSPALNISQGLGDDFTLKMGIARAYKAPSLYQTNPNYILYSKGQGCYASAGGCYLQGNDDLKAETSINKEIGLEFKRDGWLAGVTWFRNDYRNKIEAGYVAVGQNAVGTDLYQWDNVPKAVVEGLEGSLNVPVSETVMWTNNITYMLKSENKTTGDRLSIIPEYTLNSTLSWQAREDLSMQTTFTWYGKQQPKKYNYKGQPAVGPETKEISPYSIVGLSATWDVTKNVSLTGGVDNLFDKRLWRAGNAQTTGDLAGANYIAGAGAYTYNEPGRTWYMSVNTHF
[2]; before fluoresceination
  59FeEnt transport rate compared with wild-type FepA: about half that rate
